Reference: ChEMBL document CHEMBL3351994, “Synthesis and biological evaluation of novel millepachine derivatives as a new class of tubulin polymerization inhibitors” (J Med Chem, 2014)
One block for each molecule: values may come before it. The source made the active and inactive calls. The rule behind the calls is not given here.

Legend:
HepG2 = assay: Antiproliferative activity against human HepG2 cells assessed as inhibition of cell proliferation after 48 hrs by MTT assay; type: functional, cell-based
Procedure, shortened: (§1)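 Cells grown at 37 °C in humidified 5% CO2. K562, C26 and HCT lines in RPMI-1640; other lines in DMEM; both media with 10% FBS, penicillin and streptomycin. 1000 cells/well seeded, incubated overnight, then compound at various doses for 48 h. MTT added for 4 h, formazan dissolved in DMSO, absorbance read at 590 nm. IC50 from dose–response curves, mean ± SEM of at least three independent experiments.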

A-375 = assay: Antiproliferative activity against human A375 cells assessed as inhibition of cell proliferation after 48 hrs by MTT assay; type: functional, cell-based; settings: A-375, 48 h; procedure, shortened: as §1
K562 = assay: Antiproliferative activity against human K562 cells assessed as inhibition of cell proliferation after 48 hrs by MTT assay; type: functional, cell-based; settings: K562, 48 h; procedure, shortened: as §1
MCF7 = assay: Antiproliferative activity against human MCF7 cells assessed as inhibition of cell proliferation after 48 hrs by MTT assay; type: functional, cell-based; settings: MCF7, 48 h; procedure, shortened: as §1
Mus musculus [1] = assay: Toxicity in mouse C26 cells xenografted Balb/C mouse assessed as mortality level at 5 mg/kg, iv dosed every 4 days for 4 days; type: organism-based; set-up: dose 5 mg/kg, route intravenous; settings: in vivo, 96 h
Procedure, shortened: (§2)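 Female Balb/C or athymic nude mice, 5−6 weeks old, implanted sc in the right flank/armpit with 5 × 10^6 cells in HBSS. Once tumors reached 100 mm3, mice were randomized (6 per group) and dosed with vehicle (2.5% Tween-80, 2.5% ethanol) or drug. Toxicity signs and mortality observed daily. Body weight and caliper tumor volume measured every 2 days.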

[2] = Antiproliferative activity against mouse C26 cells assessed as inhibition of cell proliferation after 48 hrs by MTT assay; type: functional, cell-based; settings: C26, 48 h; procedure, shortened: as §1
[3] = Antiproliferative activity against human HCT15 cells assessed as inhibition of cell proliferation after 48 hrs by MTT assay; type: functional, cell-based; settings: HCT-15, 48 h; procedure, shortened: as §1
[4] = Antiproliferative activity against taxol resistant human HCT8 cells assessed as inhibition of cell proliferation after 48 hrs by MTT assay; type: functional, cell-based; settings: HCT-8, 48 h; procedure, shortened: as §1
[5] = Antiproliferative activity against taxol resistant human […] cells assessed as inhibition of cell proliferation after 48 hrs by MTT assay; type: functional, cell-based; settings: A2780, 48 h; procedure, shortened: as §1
U-251 = assay: Antiproliferative activity against human U251 cells assessed as inhibition of cell proliferation after 48 hrs by MTT assay; type: functional, cell-based; settings: U-251, 48 h; procedure, shortened: as §1
Mus musculus [6] = assay: Toxicity in cisplatin-resistant human […] cells xenografted Balb/C mouse assessed as body weight changes at 5 mg/kg, iv dosed every 4 days for 4 days; type: organism-based, A2780cisR; set-up: dose 5 mg/kg, route intravenous; settings: in vivo, 96 h
Procedure, shortened: (§3)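 Xenografts: 5 × 10^6 tumour cells injected sc in right armpit/flank of 5−6-week-old female mice; at 100 mm3 tumour volume, randomized (6 per group) and dosed in vehicle of 2.5% Tween-80 and 2.5% ethanol; body weights and caliper tumour volumes recorded every 2 days, toxicity signs and mortality daily.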

[7] = Antiproliferative activity against human DLD1 cells assessed as inhibition of cell proliferation after 48 hrs by MTT assay; type: functional, cell-based; settings: DLD-1, 48 h; procedure, shortened: as §1
[8] = Antitumor activity against cisplatin-resistant human […] cells xenografted in Balb/C mouse assessed as tumor mass changes at 5 mg/kg, iv dosed every 4 days for 4 days; type: functional, A2780cisR
Procedure, shortened: (§4)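 Female Balb/c or athymic nude mice, 5–6 weeks old. 5 × 10^6 cells in HBSS implanted sc in the right flank/armpit. Treatment began at tumor volume 100 mm3, 6 mice per group; vehicle was 2.5% Tween-80 and 2.5% ethanol. Tumor volume (π/6 × L × W²) and body weight measured every 2 days. Inhibition = (1 − treated/control tumor weight) × 100%.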

[9] = Antiproliferative activity against human A2780S cells assessed as inhibition of cell proliferation after 48 hrs by MTT assay; type: functional, cell-based; settings: A2780, 48 h
Procedure, shortened: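 Cells grown in DMEM with 10% FBS, penicillin/streptomycin at 37 °C, 5% CO2. 1000 cells/well seeded, incubated overnight, then exposed to various doses for 48 h. MTT added for 4 h, formazan dissolved in DMSO, absorbance read at 590 nm. IC50 = concentration inhibiting proliferation by 50%, mean ± SEM of dose–response curves from at least three independent experiments.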

Mus musculus [10] = assay: Toxicity in mouse C26 cells xenografted Balb/C mouse assessed as body weight changes at 5 mg/kg, iv dosed every 4 days for 4 days; type: organism-based; set-up: dose 5 mg/kg, route intravenous; settings: in vivo, 96 h; procedure, shortened: as §3
Mus musculus [11] = assay: Toxicity in cisplatin-resistant human […] cells xenografted Balb/C mouse assessed as mortality level at 5 mg/kg, iv dosed every 4 days for 4 days; type: organism-based, A2780cisR; set-up: dose 5 mg/kg, route intravenous; settings: in vivo, 96 h; procedure, shortened: as §2
[12] = Antitumor activity against mouse C26 cells xenografted in Balb/C mouse assessed as tumor mass changes at 5 mg/kg, iv dosed every 4 days for 4 days; type: functional; procedure, shortened: as §4
NCI-H358 = assay: Antiproliferative activity against human NCI-H358 cells assessed as inhibition of cell proliferation after 48 hrs by MTT assay; type: functional, cell-based; settings: NCI-H358, 48 h; procedure, shortened: as §1
AGS = assay: Antiproliferative activity against human AGS cells assessed as inhibition of cell proliferation after 48 hrs by MTT assay; type: functional, cell-based; procedure, shortened: as §1
[13] = Solubility in PBS solution by nephelometry; type: physicochemical
Procedure, shortened: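 Maximum soluble concentration in PBS, determined by nephelometry.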

Tubulin (Homo sapiens) [14] = target: T1, Tubulin (Homo sapiens) (UniProt P68371+Q9H4B7+P0DPH7+P68366+Q13509+Q71U36+P04350+Q3ZCM7+P07437+P68363+Q9BQE3+Q6PEY2+Q13885+Q9BVA1+Q9BUF5); assay: Inhibition of tubulin (unknown origin) polymerization pre-incubated for 5 mins by spectrophotometry; type: protein-complex assay
HUVEC [15] = assay: Antivascular activity in HUVECs assessed as disruption of capillary-like tubes at 50 to 500 nM incubated for 6 hrs by matrigel based tube formation assay; type: functional, cell-based; settings: Homo sapiens
Procedure, shortened: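 HUVECs (2−4 × 10^4) in DMEM seeded on Matrigel polymerized at 37 °C for 30 min. Treated with 50, 100 or 500 nM compound or vehicle at 37 °C. Capillary networks photographed after 6 h and quantified; significance by t-test.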

HUVEC [16] = assay: Antivascular activity in HUVECs assessed as inhibition of cell migration incubated for 20 hrs by phase contrast microscopy based wound healing migration assay; type: functional; settings: Homo sapiens
Procedure, shortened: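 HUVECs grown to confluence in DMEM, then serum-starved for 16 h. Monolayer scratched with a pipet tip and washed with PBS. Serum-free DMEM with vehicle or 50, 100 or 500 nM compound added. Imaged after 20–24 h; migrated cells counted manually and expressed relative to vehicle wells; t-test.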

Tubulin (Homo sapiens) [17] = target: T1, Tubulin (Homo sapiens); assay: Inhibition of tubulin polymerization in human HepG2 cells assessed as abnormal mitotic spindles at 1 uM after 24 hrs by immunofluorescence assay; type: cell-based
Procedure, shortened: (§5)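 HepG2 cells seeded overnight, then given 1 μM compound or DMSO for 24 h; methanol-fixed, blocked 45 min in 5% BSA/PBS, α-tubulin primary antibody overnight at 4 °C, fluorescent secondary 1 h, DAPI nuclear counterstain; microtubules and spindles imaged by fluorescence microscopy.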

Tubulin (Homo sapiens) [18] = target: T1, Tubulin (Homo sapiens); assay: Inhibition of tubulin polymerization in human HepG2 cells assessed as multiple tubulin bundles at 1 uM after 24 hrs by immunofluorescence assay; type: cell-based; procedure, shortened: as §5
Tubulin (Homo sapiens) [19] = target: T1, Tubulin (Homo sapiens); assay: Inhibition of tubulin polymerization in human HepG2 cells assessed as microtubule polymerization alterations at 1 uM after 24 hrs by immunofluorescence assay; type: cell-based; procedure, shortened: as §5
Tubulin (Homo sapiens) [20] = target: T1, Tubulin (Homo sapiens); assay: Inhibition of tubulin polymerization in human HepG2 cells assessed as spindle formation alterations at 1 uM after 24 hrs by immunofluorescence assay; type: cell-based; procedure, shortened: as §5

Structure (SMILES): COc1ccc(/C=C/C(=O)c2ccc(OC)c3c2OC(C)(C)C=C3)cc1NCc1ccccc1
- IC50 (HepG2; Homo sapiens, HepG2, 48 h): 970 nM
- IC50 (A-375): 790 nM
- IC50 (K562): 1860 nM

Structure (SMILES): CC(=O)O[C@H]1C(=O)[C@@]2(C)[C@H]([C@H](OC(=O)c3ccccc3)[C@]3(O)C[C@H](OC(=O)[C@H](O)[C@@H](NC(=O)c4ccccc4)c4ccccc4)C(C)=C1C3(C)C)[C@]1(OC(C)=O)CO[C@@H]1C[C@@H]2O [PACLITAXEL]
- IC50 (MCF7): 132 nM
- IC50 (HepG2; Homo sapiens, HepG2, 48 h): 38 nM
- Activity (Mus musculus [1]): Non-toxic
- IC50 [2]: 210 nM
- IC50 [3]: 24 nM
- IC50 [4]: 266 nM
- IC50 [5]: 107 nM
- IC50 (U-251): 23 nM
- Activity (Mus musculus [6]): -5.6%
- IC50 [7]: 16 nM
- Activity [8]: 69%
- IC50 [9]: 4 nM
- Activity (Mus musculus [10]): -3.7%
- Activity (Mus musculus [11]): Non-toxic
- Activity [12]: 76%
- IC50 (NCI-H358): 2 nM
- IC50 (AGS): 8 nM

Structure (SMILES): CCCCC(=O)Nc1cc(/C=C/C(=O)c2ccc(OC)c3c2OC(C)(C)C=C3)ccc1OC
- IC50 (HepG2; Homo sapiens, HepG2, 48 h): 1300 nM
- IC50 (A-375): 1590 nM
- IC50 (K562): 1160 nM

Structure (SMILES): COc1ccc(/C=C/C(=O)c2ccc(OC)c3c2OC(C)(C)C=C3)cc1N.O=C(O)/C=C\C(=O)O
- IC50 (HepG2; hepg2): 12 nM
- solubility kinetic [13]: 47 µg/mL

Structure (SMILES): COc1ccc(/C=C/C(=O)c2ccc(OC)c3c2OC(C)(C)C=C3)cc1N
- inhibition (Tubulin (Homo sapiens) [14]): Dose-dependent effect
- inhibition (HUVEC [15]): Dose-dependent effect
- inhibition (HUVEC [16]): Dose-dependent effect
- inhibition (Tubulin (Homo sapiens) [17]): Active
- inhibition (Tubulin (Homo sapiens) [18]): Active
- inhibition (Tubulin (Homo sapiens) [19]): Active
- inhibition (Tubulin (Homo sapiens) [20]): Active

More lines, now with the values ahead:

- IC50 (HepG2; Homo sapiens, HepG2, 48 h): 2000 nM
- IC50 (A-375): 1800 nM
- IC50 (K562): 1770 nM
Structure (SMILES): COc1ccc(/C=C/C(=O)c2ccc(OC)c3c2OC(C)(C)C=C3)cc1NS(C)(=O)=O

- IC50 (HepG2; Homo sapiens, HepG2, 48 h): > 2000 nM
- IC50 (A-375): > 2000 nM
- IC50 (K562): > 2000 nM
Structure (SMILES): CNc1cc(/C=C/C(=O)c2ccc(OC)c3c2OC(C)(C)C=C3)ccc1OC
